ChEMBL document CHEMBL3758131, “Towards new 5-HT7 antagonists among arylsulfonamide derivatives of (aryloxy)ethyl-alkyl amines: Multiobjective based design, synthesis, and antidepressant and anxiolytic properties” (Eur J Med Chem, 2016)
pKi: −log10 of the molar value. Active and inactive are the calls of the source. The rule behind the calls is not given here.

How the values were obtained:
[1] = target: T1, 5-hydroxytryptamine receptor 1A (Homo sapiens, UniProt P08908); experiment: Displacement of [3H]-8-OH-DPAT from human 5-HT1A receptor expressed in HEK293 cells after 1 hr; type: cell-based
T1 sequence (P08908 whole entry): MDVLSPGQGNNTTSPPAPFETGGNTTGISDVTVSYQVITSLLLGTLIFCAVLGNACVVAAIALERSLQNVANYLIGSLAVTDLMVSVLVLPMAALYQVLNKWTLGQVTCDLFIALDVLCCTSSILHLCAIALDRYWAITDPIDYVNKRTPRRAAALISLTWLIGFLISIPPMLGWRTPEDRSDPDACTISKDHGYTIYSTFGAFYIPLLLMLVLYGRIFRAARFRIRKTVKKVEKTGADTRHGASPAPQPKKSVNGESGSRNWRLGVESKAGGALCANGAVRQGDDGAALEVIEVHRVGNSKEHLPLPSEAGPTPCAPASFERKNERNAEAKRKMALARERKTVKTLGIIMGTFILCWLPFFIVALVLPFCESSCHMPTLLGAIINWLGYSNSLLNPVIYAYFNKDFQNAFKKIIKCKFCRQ
Outline: (§1)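 Competition binding on membranes from HEK293 cells stably expressing human 5-HT7b or 5-HT1A. Incubation 1 h, at 37 °C for 5-HT7b and at room temperature for 5-HT1A. Non-specific binding defined with 10 µM 5-HT.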

[2] = target: T2, 5-hydroxytryptamine receptor 7 (Homo sapiens, UniProt P34969); experiment: Displacement of [3H]-5-CT from human 5-HT7B receptor expressed in HEK293 cells after 1 hr; type: cell-based; outline: as §1
T2 sequence (P34969 whole entry): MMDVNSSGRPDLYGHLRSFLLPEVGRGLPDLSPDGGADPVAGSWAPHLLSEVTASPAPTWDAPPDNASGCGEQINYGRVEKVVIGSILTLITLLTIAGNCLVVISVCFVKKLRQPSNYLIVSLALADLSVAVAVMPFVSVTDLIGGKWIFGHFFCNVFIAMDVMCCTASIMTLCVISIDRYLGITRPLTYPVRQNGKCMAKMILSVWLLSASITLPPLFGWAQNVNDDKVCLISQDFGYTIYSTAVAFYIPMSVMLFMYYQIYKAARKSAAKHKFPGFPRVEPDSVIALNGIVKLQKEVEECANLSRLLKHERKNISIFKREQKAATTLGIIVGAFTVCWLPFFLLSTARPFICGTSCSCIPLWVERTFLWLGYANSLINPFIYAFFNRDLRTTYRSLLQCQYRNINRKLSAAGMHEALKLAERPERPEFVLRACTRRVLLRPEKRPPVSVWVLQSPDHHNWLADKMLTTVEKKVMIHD

Homo sapiens = species: Homo sapiens; experiment: Selectivity index ratio of Ki for human 5-HT1A receptor to Ki for human 5-HT7B
Mus musculus [3] = experiment: Toxicity in ip dosed C57BL/6J mouse assessed as effect on spontaneous locomotory activity at MED measured over 6 mins; type: organism-based; details: in vivo, 0.1 h
Outline: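 Mice habituated 30 min in individual cages, then ambulation counted over a period matching each behavioural test: 6 min for the tail suspension test and 1 min 15 s for the four-plate test. Compounds given ip at the active doses.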

Mus musculus [4] = experiment: Toxicity in ip dosed C57BL/6J mouse assessed as effect on spontaneous locomotory activity at MED measured over 1 min 15 secs; type: organism-based; details: in vivo
Mus musculus [5] = experiment: Antidepressant activity in C57BL/6J mouse assessed as average force at 40 mg/kg, ip measured over 6 mins by tail suspension test (reference value: 0.281 +/- 0.018 to 0.359 +/- 0.027 N); type: functional
Mus musculus [6] = experiment: Antidepressant activity in C57BL/6J mouse assessed as number of events at 20 mg/kg, ip measured over 6 mins by tail suspension test (reference value: 1325.1 +/- 77.8 to 1773.4 +/- 109.9); type: functional
Rattus norvegicus = experiment: Antidepressant activity in ip dosed Wistar rat assessed as reduction in immobility time of rat by forced swim test; type: functional
Outline: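 Male Wistar rats (220-250 g), ip injection 30 min before test. Day 1: 15-min pre-swim in a cylinder with 15 cm of water at 25 °C, then drying under a lamp. Next day: total immobility recorded over the whole 5-min test, with fresh water for each rat.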

Mus musculus [7] = experiment: Antidepressant activity in C57BL/6J mouse assessed as average force at 20 mg/kg, ip measured over 6 mins by tail suspension test (reference value: 0.281 +/- 0.018 to 0.359 +/- 0.027 N); type: functional
Mus musculus [8] = experiment: Antidepressant activity in C57BL/6J mouse assessed as immobility time at 20 mg/kg, ip measured over 6 mins by tail suspension test (reference value: 160.7 +/- 12 to 170.6 +/- 9 sec); type: functional
Mus musculus [9] = experiment: Toxicity in ip dosed albino Swiss mouse assessed as effect on spontaneous locomotory activity at MED measured over 2 to 6 mins; type: organism-based; details: in vivo
Outline: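 Male Albino Swiss mice (22–28 g) received drug i.p. 60 min before testing, in 1% aqueous Tween 80 or distilled water. Each mouse was habituated alone in a plastic cage for 30 min, then ambulation was counted from 2 to 6 min. Groups of 6–10 animals, each used once.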

Mus musculus [10] = experiment: Antidepressant activity in ip dosed C57BL/6J mouse assessed as reduction in immobility time of mouse by tail suspension test; type: functional; details: read-out: MED
Mus musculus [11] = experiment: Antidepressant activity in C57BL/6J mouse assessed as number of events at 10 mg/kg, ip measured over 6 mins by tail suspension test (reference value: 1325.1 +/- 77.8 to 1773.4 +/- 109.9); type: functional
Mus musculus [12] = experiment: Antidepressant activity in ip dosed albino Swiss mouse assessed as decrease in immobility time by forced swim test; type: functional, organism-based
Mus musculus [13] = experiment: Antidepressant activity in C57BL/6J mouse assessed as immobility time at 40 mg/kg, ip measured over 6 mins by tail suspension test (reference value: 160.7 +/- 12 to 170.6 +/- 9 sec); type: functional
Mus musculus [14] = experiment: Antidepressant activity in C57BL/6J mouse assessed as average force at 10 mg/kg, ip measured over 6 mins by tail suspension test (reference value: 0.281 +/- 0.018 to 0.359 +/- 0.027 N); type: functional
Mus musculus [15] = experiment: Antidepressant activity in C57BL/6J mouse assessed as number of events at 40 mg/kg, ip measured over 6 mins by tail suspension test (reference value: 1325.1 +/- 77.8 to 1773.4 +/- 109.9); type: functional
Mus musculus [16] = experiment: Antidepressant activity in C57BL/6J mouse assessed as immobility time at 10 mg/kg, ip measured over 6 mins by tail suspension test (reference value: 160.7 +/- 12 to 170.6 +/- 9 sec); type: functional
[17] = target: 5-hydroxytryptamine receptor 2A (Homo sapiens, UniProt P28223); experiment: Displacement of [3H]-Ketanserin from human 5-HT2A receptor expressed in HEK293 cells after 1 hr; type: cell-based
5-hydroxytryptamine receptor 2A, sequence (P28223 whole entry): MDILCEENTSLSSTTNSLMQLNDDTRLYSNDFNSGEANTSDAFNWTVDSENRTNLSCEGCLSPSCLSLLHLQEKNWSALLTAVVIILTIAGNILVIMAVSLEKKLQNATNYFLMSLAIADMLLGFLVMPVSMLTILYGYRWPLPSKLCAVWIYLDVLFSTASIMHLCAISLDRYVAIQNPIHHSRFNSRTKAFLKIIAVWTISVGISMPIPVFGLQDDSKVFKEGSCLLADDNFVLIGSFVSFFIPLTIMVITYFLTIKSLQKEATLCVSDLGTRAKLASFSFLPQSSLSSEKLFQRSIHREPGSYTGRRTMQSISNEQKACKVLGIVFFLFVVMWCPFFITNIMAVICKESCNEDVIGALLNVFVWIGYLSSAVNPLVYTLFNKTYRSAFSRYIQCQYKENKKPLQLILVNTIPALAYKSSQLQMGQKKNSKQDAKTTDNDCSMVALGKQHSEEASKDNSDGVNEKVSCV

[18] = target: T2, 5-hydroxytryptamine receptor 7; experiment: Antagonist activity at human 5-HT7B receptor expressed in CHO cells assessed as inhibition of 5-CT induced cAMP production at 10^-7 M after 30 mins by TR-FRET assay; type: functional, cell-based
[19] = target: T2, 5-hydroxytryptamine receptor 7; experiment: Antagonist activity at human 5-HT7B receptor expressed in […] cells assessed as inhibition of 5-CT induced cAMP production at 10^-6 M after 30 mins by TR-FRET assay; type: functional, cell-based

Row | Structure (SMILES) | pKi [1] | pKi [2] | Ratio Ki (Homo sapiens) | other results
1 | CC(C)c1ccccc1OCCN1CC(NS(=O)(=O)c2cccc(F)c2)C1 | 7.55 |  |  | 
2 | CC(C)Oc1ccccc1OCCN1CCC(NS(=O)(=O)c2ccc(F)cc2)CC1 | 6.71 | 7.57 |  | 
3 | CC(C)c1cccc(OCCN2C3CCC2CC(NS(=O)(=O)c2ccc(F)c(F)c2)C3)c1 (stereo not given) | 7.00 | 8.05 | 11 | 
4 | COc1ccccc1OCCN1CCC(NS(=O)(=O)c2ccc(F)cc2)CC1 | 6.33 | 6.46 |  | 
5 | CC(C)(C)c1ccccc1OCCN1CCC(NS(=O)(=O)c2cccc(Cl)c2)CC1 | 5.73 | 7.13 | 25 | 
6 | CN1C(=O)CN=C(c2ccccc2)c2cc(Cl)ccc21 [DIAZEPAM] |  |  |  | Activity (Mus musculus [3]): Non-toxic; Activity (Mus musculus [4]): Non-toxic
7 | O=S(=O)(NC1CC2CCC(C1)N2CCOc1cccc(-c2ccccc2)c1)c1cccc(F)c1 (stereo not given) | 6.91 | 7.92 | 10 | 
8 | O=S(=O)(NC1CC2CCC(C1)N2CCOc1cccc(-c2ccccc2)c1)c1ccc(F)cc1 (stereo not given) | 6.77 | 7.85 | 12 | 
9 | CC(C)c1cccc(OCCN2C3CCC2CC(NS(=O)(=O)c2cc(F)ccc2F)C3)c1 (stereo not given) | 7.29 | 8.40 | 13 | 
10 | CC(C)c1ccccc1OCCN1CCC(NS(=O)(=O)c2cccnc2)CC1 | 6.43 | 7.14 | 5 | 
11 | CC(C)c1cccc(OCCN2C3CCC2CC(NS(=O)(=O)c2cnn(C)c2)C3)c1 (stereo not given) | 6.37 | 7.15 | 6 | 
12 | O=S(=O)(NC1CCN(CCOc2ccccc2-c2ccccc2)CC1)c1cccnc1 | 6.27 | 7.28 | 10 | 
13 | Cn1cc(S(=O)(=O)NC2CN(CCOc3ccccc3-c3ccccc3)C2)cn1 | 7.34 | 7.40 | 1 | 
14 | O=S(=O)(NC1CCN(CCOc2ccccc2)CC1)c1ccc(F)cc1 | 5.75 | 6.07 |  | 
15 | O=S(=O)(NC1CCN(CCOc2ccccc2C2CCCC2)CC1)c1ccc(F)cc1 | 6.43 | 7.80 | 23 | 
16 | CC(C)c1ccccc1OCCN1CC(NS(=O)(=O)c2ccc(F)cc2)C1 | 7.35 | 8.15 | 6 | 
17 | CC(C)c1cccc(C(C)C)c1OCCN1CCC(NS(=O)(=O)c2ccc(F)cc2)CC1 | 5.21 | 5.72 |  | 
18 | CN(C)CCCC1(c2ccc(F)cc2)OCc2cc(C#N)ccc21 (stereo not given) [CITALOPRAM] |  |  |  | Activity (Mus musculus [5]): 0.398 N; Activity (Mus musculus [6]): 1961.3; MED (Rattus norvegicus): inactive; Activity (Mus musculus [7]): 0.381 N; Time (Mus musculus [8]): 103 s; Activity (Mus musculus [9]): Non-toxic; minimal effective dose (Mus musculus [10]): 20 mg/kg; Activity (Mus musculus [11]): 1820.1; Activity (Mus musculus [3]): Non-toxic; inhibition (Mus musculus [12]): Dose-dependent effect; Time (Mus musculus [13]): 95.5 s; Activity (Mus musculus [14]): 0.318 N; Activity (Mus musculus [15]): 2053.1; Time (Mus musculus [16]): 148.7 s; Activity (Mus musculus [4]): Non-toxic
19 | CC(C)c1ccccc1OCCN1CC2CC1CN2S(=O)(=O)c1ccc(F)cc1 (stereo not given) | 6.59 | 6.79 | 2 | 

Row | Structure (SMILES) | pKi [1] | pKi [2] | Ratio Ki (Homo sapiens) | other results
20 | CC(C)c1ccccc1OCCN1CC2CC1CN2S(=O)(=O)c1cccc(Cl)c1 (stereo not given) | 6.41 | 6.77 | 2 | 
21 | CC(C)c1ccccc1OCCN1CCC(NS(=O)(=O)c2ccc(N)cc2)CC1 | 6.30 | 7.41 | 13 | 
22 | O=S(=O)(c1ccc(F)cc1)N1CC2CC1CN2CCOc1ccccc1-c1ccccc1 (stereo not given) | 5.97 | 6.53 | 4 | 
23 | O=C(Nc1cccc(Cl)c1)NC1CCN(CCOc2ccccc2-c2ccccc2)CC1 | 6.14 | 6.70 | 4 | 
24 | Nc1ccc(S(=O)(=O)NC2CCN(CCOc3ccccc3-c3ccccc3)CC2)cc1 | 6.39 | 7.59 | 16 | 
25 | CC(C)c1cccc(OCCN2C3CCC2CC(NS(=O)(=O)c2cccc(Cl)c2)C3)c1 (stereo not given) | 6.69 | 8.40 | 52 | 
26 | Cc1ccccc1OCCN1CCC(NS(=O)(=O)c2ccc(F)cc2)CC1 | 6.13 | 6.79 |  | 
27 | O=S(=O)(NC1CN(CCOc2ccccc2-c2ccccc2)C1)c1cccc(Cl)c1 | 7.64 | 7.70 | 1 | 
28 | CC(C)c1ccccc1OCCN1CCC(NC(=O)c2ccc(F)cc2)CC1 | 6.70 | 6.55 | 1 | 
29 | CC(C)c1ccccc1OCCN1CCC(NC(=O)Nc2ccc(F)cc2)CC1 | 6.72 | 6.70 | 1 | 
30 | O=S(=O)(c1cccc(Cl)c1)N1CC2CC1CN2CCOc1ccccc1-c1ccccc1 (stereo not given) | 5.57 | 6.50 | 8 | 
31 | Cn1cc(S(=O)(=O)NC2CCN(CCOc3ccccc3C(C)(C)C)CC2)cn1 | 5.26 | 7.08 | 66 | 
32 | CC(C)c1ccccc1OCCN1CCC(NS(=O)(=O)c2cccc(F)c2)CC1 |  |  |  | pKi [17]: 6.75; inhibition [18]: 70%; inhibition [19]: 99%
33 | CC(C)(C)c1ccccc1OCCN1CCC(NS(=O)(=O)c2ccc(F)cc2)CC1 | 5.34 | 7.27 | 85 | 
34 | O=S(=O)(NC1CCN(CCOc2ccccc2C2CCCC2)CC1)c1cccc(Cl)c1 | 6.25 | 7.77 | 33 | 
35 | O=C(NC1CCN(CCOc2ccccc2-c2ccccc2)CC1)c1cccc(Cl)c1 | 6.83 | 6.71 | 1 | 
36 | O=S(=O)(NC1CC2CCC(C1)N2CCOc1cccc(-c2ccccc2)c1)c1ccc(F)c(F)c1 (stereo not given) | 7.13 | 7.70 | 4 | 
37 | CC(C)c1ccccc1OCCN1CCC(NC(=O)Nc2cccc(Cl)c2)CC1 | 6.23 | 6.58 | 2 | 
